Published values collected from several papers.
Target: cAMP-dependent protein kinase catalytic subunit alpha (PRKACA, Homo sapiens, UniProt P17612)

| Compound | assay | setting | endpoint | result |
| --- | --- | --- | --- | --- |
| Cn1cncc1[C@@](O)(COc1ccc(C#N)cc1-c1ccc(OC(F)(F)F)cc1)c1ccc(C#N)cc1 | cell-free assay, competition with immobilised ligand | 1 µM | remaining binding | 94% |
| C#Cc1n[nH]c2c(-c3cn(C(C)c4ccccn4)c(=O)[nH]c3=O)cc(F)cc12 (stereo not shown) | enzyme activity, inhibitor | 1 µM | inhibition | 15.6% |
| Cc1nn(C)cc1-c1nc2c(N3CCN(Cc4ccc(Cl)cc4)CC3)c(Cl)cnc2[nH]1 | binding, competition with immobilised ligand | 1 µM | remaining binding | 57% |
| COc1ncccc1-c1cnn2ccc(N3CCN(C(=O)OC(C)C)CC3)nc12 | binding, competition with immobilised ligand | 1 µM | remaining binding | 66% |
| O=c1[nH]c2ccccc2n1C1CCN(Cc2ccc(-c3[nH]c4cc5ncnc5cc4nc3-c3ccccc3)cc2)CC1 | cell-free assay | 0.5 µM | remaining signal | 106% |
| Cn1cc(-c2cc(F)cc(N3CCn4c(cc5c4CCCC5)C3=O)c2CO)cc(Nc2ccc(N3CCN(C4COC4)CC3)cn2)c1=O | enzyme activity, inhibitor | 0.1 µM | inhibition | 6% |
| Nc1ncc(-c2nc(N3CCOCC3)nc(N3CCOCC3)n2)c(C(F)F)n1 | binding, competition with immobilised ligand | 10 µM | remaining binding | 85% |
| Cn1cc(-c2cccc(N3CCc4c(sc5c4CC(C)(C)C5)C3=O)c2CO)cc(Nc2ccncn2)c1=O | enzyme activity, inhibitor | 1 µM | inhibition | -3% |
| Nc1ncnc2c1ncn2[C@@H]1O[C@H](COP(=O)(O)OP(=O)(O)OP(=O)(O)O)[C@@H](O)[C@H]1O | enzyme activity, substrate | pH 7.4 | Km | 16.9 µM |
| C#Cc1n[nH]c2c(-c3cn([C@@H](C)c4ccccc4)c(=O)[nH]c3=O)cc(F)cc12 | enzyme activity, inhibitor | 0.1 µM | inhibition | 0% |
